Assay results taken from ChEMBL document CHEMBL3232750, “Synthesis, structure-activity relationships, and in vitro antibacterial and antifungal activity evaluations of novel pyrazole carboxylic and dicarboxylic acid derivatives” (2014).
Converted amounts (≈) assume the structure as drawn. The source made the active and inactive calls. No cut-off for these calls is given here.

Tests used:
Nakaseomyces glabratus = assay: Antifungal activity against Candida glabrata at 25 degC after 48 hrs by agar well diffusion assay; format: functional
In short: (§1)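 Yeast suspensions of 10^7 CFU/mL were swabbed onto Sabouraud Dextrose Agar and dried about 40 min at 35 °C. Compounds were dissolved in DMSO (2.5 mg/ml initial) and diluted two-fold in DMSO, then loaded into 6 mm wells. Plates: 2 h pre-incubation at 25 °C, then 48 h at 25 °C. MIC read as the lowest concentration inhibiting growth around the well, in duplicate. The C. albicans clinical isolate came from a hospitalized patient at Eskisehir Osmangazi University hospital; the standard strain came from a culture collection.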

Pseudomonas aeruginosa = assay: Antibacterial activity against Pseudomonas aeruginosa at 37 degC after 24 hrs by agar well diffusion assay; format: functional, organism-based
In short: (§2)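 Compounds dissolved in DMSO at 2.5 mg/ml initial concentration, then serially diluted two-fold in DMSO. Nutrient Agar plates were swabbed with 10^8 CFU/mL bacteria and dried about 40 min at 35 °C. Solution was placed in 6 mm wells, then 2 h pre-incubation at 25 °C and 24 h at 37 °C. MIC is the lowest concentration giving a growth-inhibition zone around the well. Duplicate.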

Candida albicans [1] = assay: Antifungal activity against Candida albicans ESOGU at 25 degC after 48 hrs by agar well diffusion assay; format: functional; in short: as §1
Candida tropicalis = assay: Antifungal activity against Candida tropicalis at 25 degC after 48 hrs by agar well diffusion assay; format: functional; in short: as §1
Enterococcus = assay: Antibacterial activity against vancomycin-resistant Enterococcus species at 37 degC after 24 hrs by agar well diffusion assay; format: functional, organism-based
In short: (§3)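 Bacteria kept on Nutrient Agar slants at 4 °C and subcultured before use. Suspensions of 10^8 CFU/mL were swabbed onto Nutrient Agar and the plates dried 40 min at 35 °C. Compounds were dissolved in DMSO starting at 2.5 mg/ml, serially diluted two-fold, and loaded into 6 mm wells. Plates were pre-incubated 2 h at 25 °C, then 24 h at 37 °C. Inhibition zones were read and the MIC taken as the lowest inhibiting concentration. Duplicates were run.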

Candida parapsilosis = assay: Antifungal activity against Candida parapsilosis at 25 degC after 48 hrs by agar well diffusion assay; format: functional; conditions: for MIC: Lodderomyces parapsilosis; in short: as §1
Staphylococcus aureus [2] = assay: Antibacterial activity against Staphylococcus aureus at 37 degC after 24 hrs by agar well diffusion assay; format: functional; in short: as §2
Escherichia coli = assay: Antibacterial activity against Escherichia coli at 37 degC after 24 hrs by agar well diffusion assay; format: functional, organism-based; in short: as §2
Candida albicans [3] = assay: Antifungal activity against Candida albicans at 25 degC after 48 hrs by agar well diffusion assay; format: functional; in short: as §1
Staphylococcus aureus [4] = assay: Antibacterial activity against methicillin-resistant Staphylococcus aureus at 37 degC after 24 hrs by agar well diffusion assay; format: functional; in short: as §3

| SMILES | Activity (Nakaseomyces glabratus) | Activity (Pseudomonas aeruginosa) | MIC (Candida albicans [1]) | Activity (Candida tropicalis) | Activity (Enterococcus) | Activity (Candida parapsilosis) | Activity (Staphylococcus aureus [2]) | Activity (Escherichia coli) | MIC (Candida albicans [3]) | Activity (Staphylococcus aureus [4]) | Activity (Candida albicans [1]) | MIC (Staphylococcus aureus [2]) | MIC (Staphylococcus aureus [4]) | MIC (Nakaseomyces glabratus) | MIC (Candida tropicalis) | Activity (Candida albicans [3]) | MIC (Candida parapsilosis) |
| --- | --- | --- | --- | --- | --- | --- | --- | --- | --- | --- | --- | --- | --- | --- | --- | --- | --- |
| CCOC(=O)c1c(C(=O)Nc2ccc(C(F)(F)F)cc2)nn(-c2cccc([N+](=O)[O-])c2)c1-c1ccccc1 | inactive | inactive | 25 µg/mL (≈ 47.7 µM) | inactive | inactive | inactive | inactive | inactive | 25 µg/mL (≈ 47.7 µM) | inactive |  |  |  |  |  |  |  |
| CCNC(=O)NC(=O)c1nn(-c2cccc([N+](=O)[O-])c2)c(-c2ccccc2)c1C(=O)NC(=O)NCC | inactive | inactive | 25 µg/mL (≈ 50.7 µM) | inactive | inactive | inactive | inactive | inactive | 25 µg/mL (≈ 50.7 µM) | inactive |  |  |  |  |  |  |  |
| O=C(Nc1ccccc1C(F)(F)F)c1nn(-c2cccc([N+](=O)[O-])c2)c(-c2ccccc2)c1C(=O)Nc1ccccc1C(F)(F)F | inactive | inactive | 50 µg/mL (≈ 78.2 µM) | inactive | inactive | inactive | inactive | inactive | 25 µg/mL (≈ 39.1 µM) | inactive |  |  |  |  |  |  |  |
| CCNC(=S)NC(=O)c1nn(-c2cccc([N+](=O)[O-])c2)c(-c2ccccc2)c1C(=O)NC(=S)NCC | inactive | inactive | 25 µg/mL (≈ 47.6 µM) | inactive | inactive | inactive | inactive | inactive | 25 µg/mL (≈ 47.6 µM) | inactive |  |  |  |  |  |  |  |
| O=C(Nc1ccc(C(F)(F)F)cc1)c1nn(-c2cccc([N+](=O)[O-])c2)c(-c2ccccc2)c1C(=O)Nc1ccc(C(F)(F)F)cc1 | inactive | inactive |  | inactive | inactive | inactive | inactive | inactive | 50 µg/mL (≈ 78.2 µM) | inactive | inactive |  |  |  |  |  |  |
| CNC(=O)NC(=O)c1nn(-c2cccc([N+](=O)[O-])c2)c(-c2ccccc2)c1C(=O)NC(=O)NC | inactive | inactive | 25 µg/mL (≈ 53.7 µM) | inactive | inactive | inactive |  | inactive | 25 µg/mL (≈ 53.7 µM) |  |  | 50 µg/mL (≈ 107 µM) | 50 µg/mL (≈ 107 µM) |  |  |  |  |
| CCOC(=O)c1c(C(=O)Nc2ccccc2F)nn(-c2cccc([N+](=O)[O-])c2)c1-c1ccccc1 |  | inactive | 50 µg/mL (≈ 105 µM) | inactive | inactive | inactive | inactive | inactive | 25 µg/mL (≈ 52.7 µM) | inactive |  |  |  | 50 µg/mL (≈ 105 µM) |  |  |  |
| CCOC(=O)c1c(C(=O)Nc2cccc(C(F)(F)F)c2)nn(-c2cccc([N+](=O)[O-])c2)c1-c1ccccc1 | inactive | inactive | 50 µg/mL (≈ 95.3 µM) |  | inactive | inactive | inactive | inactive | 25 µg/mL (≈ 47.7 µM) | inactive |  |  |  |  | 50 µg/mL (≈ 95.3 µM) |  |  |
| Cc1cccc(NC(=O)c2nn(-c3cccc([N+](=O)[O-])c3)c(-c3ccccc3)c2C(=O)Nc2cccc(C)c2)c1 | inactive | inactive |  | inactive | inactive | inactive | inactive | inactive |  | inactive | inactive |  |  |  |  | inactive |  |
| O=C(Nc1ccc(F)cc1)c1nn(-c2cccc([N+](=O)[O-])c2)c(-c2ccccc2)c1C(=O)Nc1ccc(F)cc1 | inactive | inactive |  | inactive | inactive | inactive | inactive | inactive | 25 µg/mL (≈ 46.3 µM) | inactive | inactive |  |  |  |  |  |  |
| CCOC(=O)c1c(C(=O)Nc2cccc(F)c2)nn(-c2cccc([N+](=O)[O-])c2)c1-c1ccccc1 | inactive | inactive | 50 µg/mL (≈ 105 µM) | inactive | inactive | inactive | inactive | inactive | 25 µg/mL (≈ 52.7 µM) | inactive |  |  |  |  |  |  |  |
| O=c1[nH][nH]c(=O)c2c(-c3ccccc3)n(-c3cccc([N+](=O)[O-])c3)nc12 | inactive | inactive |  | inactive | inactive | inactive | inactive | inactive | 50 µg/mL (≈ 143 µM) | inactive | inactive |  |  |  |  |  |  |
| O=C(O)c1cnn(-c2cccc([N+](=O)[O-])c2)c1-c1ccccc1 | inactive | inactive |  | inactive | inactive | inactive |  | inactive | 25 µg/mL (≈ 80.8 µM) |  | inactive | 50 µg/mL (≈ 162 µM) | 25 µg/mL (≈ 80.8 µM) |  |  |  |  |
| O=C(Nc1ccccc1F)c1nn(-c2cccc([N+](=O)[O-])c2)c(-c2ccccc2)c1C(=O)Nc1ccccc1F | inactive | inactive |  | inactive | inactive | inactive | inactive | inactive | 25 µg/mL (≈ 46.3 µM) | inactive | inactive |  |  |  |  |  |  |
| O=C(Nc1ccc([N+](=O)[O-])cc1)c1nn(-c2cccc([N+](=O)[O-])c2)c(-c2ccccc2)c1C(=O)Nc1ccc([N+](=O)[O-])cc1 | inactive | inactive | 25 µg/mL (≈ 42.1 µM) |  | inactive |  | inactive | inactive | 25 µg/mL (≈ 42.1 µM) | inactive |  |  |  |  | 50 µg/mL (≈ 84.2 µM) |  | 25 µg/mL (≈ 42.1 µM) |
| O=C(Nc1cccc(F)c1)c1nn(-c2cccc([N+](=O)[O-])c2)c(-c2ccccc2)c1C(=O)Nc1cccc(F)c1 | inactive | inactive |  | inactive | inactive | inactive | inactive | inactive | 50 µg/mL (≈ 92.7 µM) | inactive | inactive |  |  |  |  |  |  |
| CCOC(=O)c1c(C(=O)Nc2ccccc2C(F)(F)F)nn(-c2cccc([N+](=O)[O-])c2)c1-c1ccccc1 | inactive | inactive | 50 µg/mL (≈ 95.3 µM) | inactive | inactive | inactive | inactive | inactive | 50 µg/mL (≈ 95.3 µM) | inactive |  |  |  |  |  |  |  |
| CCOC(=O)c1c(C(=O)Nc2ccc(F)cc2)nn(-c2cccc([N+](=O)[O-])c2)c1-c1ccccc1 | inactive | inactive | 50 µg/mL (≈ 105 µM) | inactive | inactive | inactive | inactive | inactive | 50 µg/mL (≈ 105 µM) | inactive |  |  |  |  |  |  |  |
| O=C(Nc1cccc([N+](=O)[O-])c1)c1nn(-c2cccc([N+](=O)[O-])c2)c(-c2ccccc2)c1C(=O)Nc1cccc([N+](=O)[O-])c1 | inactive | inactive | 25 µg/mL (≈ 42.1 µM) | inactive | inactive |  | inactive | inactive | 25 µg/mL (≈ 42.1 µM) | inactive |  |  |  |  |  |  | 50 µg/mL (≈ 84.2 µM) |
| Cc1ccc(NC(=O)c2nn(-c3cccc([N+](=O)[O-])c3)c(-c3ccccc3)c2C(=O)Nc2ccc(C)cc2)cc1 | inactive | inactive |  | inactive | inactive | inactive | inactive | inactive | 25 µg/mL (≈ 47 µM) | inactive | inactive |  |  |  |  |  |  |
